In ChEMBL document CHEMBL3091283, “Selective cannabinoid receptor type 2 (CB2) agonists: optimization of a series of purines leading to the identification of a clinical candidate for the treatment of osteoarthritic pain” (J Med Chem, 2013):
One block for each compound: values may come before it.

Key:
[1] = AUC in Sprague-Dawley rat at 3 mg/kg, po; type: ADME, organism-based; design: dose 3 mg/kg, route oral; conditions: plasma
[2] = Aqueous solubility in simulated GI fluid at pH 6.8; type: physicochemical
[3] = Lipophilicity, log P of the compound; type: physicochemical; conditions: octanol/water
MDR1 [4] = assay: MDR1-mediated transport in MDCK cells assessed as permeability from basolateral to apical side at 5 uM; type: ADME, cell-based, Canis lupus familiaris; conditions: dog, read-out: permeability
Procedure, shortened: (§1)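 Transport measured across MDCK-MDR1 monolayers at 5 μM, with and without inhibitor. A→B and B→A fluxes recorded in cm/s × 10−6; efflux ratio taken as B→A over A→B.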

MDR1 [5] = assay: MDR1-mediated transport in MDCK cells assessed as permeability from apical to basolateral side at 5 uM; type: ADME, cell-based, Canis lupus familiaris; conditions: dog, read-out: permeability; procedure, shortened: as §1
[6] = Oral bioavailability in Beagle dog at 3 mg/kg; type: ADME, organism-based, Canis lupus familiaris; conditions: in vivo
Procedure, shortened: (§2)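 Male beagle dogs given 1 mg/kg iv and 3 mg/kg po. Plasma PK parameters derived: clearance, volume of distribution, oral half-life, AUC, Cmax and oral bioavailability.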

[7] = Cmax in Beagle dog at 1 mg/kg, iv and 3 mg/kg, po; type: ADME, organism-based, Canis lupus familiaris; conditions: in vivo; procedure, shortened: as §2
[8] = AUC in Beagle dog at 1 mg/kg, iv and 3 mg/kg, po; type: ADME, organism-based, Canis lupus familiaris; conditions: plasma; procedure, shortened: as §2
[9] = Volume of distribution in Beagle dog at 1 mg/kg, iv and 3 mg/kg, po; type: ADME, organism-based, Canis lupus familiaris; conditions: in vivo; procedure, shortened: as §2
[10] = Oral bioavailability in Sprague-Dawley rat at 1 mg/kg; type: ADME, organism-based; conditions: in vivo
Procedure, shortened: (§3)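 Male Sprague-Dawley rats dosed 1 mg/kg iv and 1 mg/kg po. Clearance, volume of distribution, oral half-life, AUC, Cmax and bioavailability calculated from plasma levels.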

[11] = Cmax in Sprague-Dawley rat at 1 mg/kg, iv and 1 mg/kg, po; type: ADME, organism-based; conditions: in vivo; procedure, shortened: as §3
[12] = AUC in Sprague-Dawley rat at 1 mg/kg, iv and 1 mg/kg, po; type: ADME, organism-based; conditions: plasma; procedure, shortened: as §3
[13] = Volume of distribution in Sprague-Dawley rat at 1 mg/kg, iv; type: ADME, organism-based; design: dose 1 mg/kg, route intravenous; conditions: in vivo
Procedure, shortened: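 Male Sprague–Dawley rats were given 1 mg/kg iv. Clearance and volume of distribution were derived from plasma pharmacokinetics.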

[14] = Ratio of drug level in brain to plasma in rat; type: ADME; conditions: read-out: BPR

SMILES: CCN1CCN(c2nc(C)nc3c2nc(-c2ccccc2Cl)n3CCOC)CC1.Cl
AUC [1]: < 50 ng·h/mL

SMILES: CCN1CCN(c2nc(C)nc3[nH]c(-c4ccccc4Cl)nc23)CC1
logP [3]: 3.7

SMILES: COCCn1c(-c2ccccc2Cl)nc2c(N3CCN(CCF)CC3)nc(C)nc21.Cl
AUC [1]: < 50 ng·h/mL

SMILES: CCN1CCN(c2nc(C)nc3c2nc(-c2ccccc2Cl)n3CC2CCOCC2)CC1.Cl
bioavailability [10]: 27%
Vd [13]: 5 L/kg
logP [3]: 3.4

Continued, values first:

solubility [2]: > 100 µM
SMILES: CCN1CCN(c2nc(C)nc3c2nc(-c2ccccc2Cl)n3C)CC1.Cl

logP [3]: 3.2
SMILES: Cc1nc(N2CCN(C)CC2)c2nc(-c3ccccc3Cl)n([C@@H]3CCOC3)c2n1

Papp B→A at 5 µM (MDR1 [4]): 43 ×10⁻⁶ cm/s
Papp A→B at 5 µM (MDR1 [5]): 42 ×10⁻⁶ cm/s
solubility [2]: > 100 µM
bioavailability [6]: 60%
Cmax [7]: 62 ng/mL
AUC [8]: 286 ng·h/mL
Vd [9]: 9.2 L/kg
bioavailability [10]: 43%
Cmax [11]: 76 ng/mL
AUC [12]: 312 ng·h/mL
Vd [13]: 1.9 L/kg
SMILES: Cc1nc(N2CCN(C)CC2)c2nc(-c3ccccc3Cl)n(CCS(C)(=O)=O)c2n1.Cl

Kp [14]: 0.9
Papp B→A at 5 µM (MDR1 [4]): 3.1 ×10⁻⁶ cm/s
Papp A→B at 5 µM (MDR1 [5]): 3.1 ×10⁻⁶ cm/s
solubility [2]: > 100 µM
bioavailability [6]: 76%
Cmax [7]: 352 ng/mL
AUC [8]: 1940 ng·h/mL
Vd [9]: 5.5 L/kg
bioavailability [10]: 67%
Cmax [11]: 60 ng/mL
AUC [12]: 265 ng·h/mL
Vd [13]: 6 L/kg
logP [3]: 3.1
SMILES: Cc1nc(N2CCN(C)CC2)c2nc(-c3ccccc3Cl)n(C3CCOCC3)c2n1.Cl
